# Assay results from ChEMBL document CHEMBL1126787 (J Med Chem, 1993).
# Key:
# [1] = Half-life period in PBS buffer at 37 C in the absence of human serum albumin; format: ADME
# In short: (§1)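 Lactone-to-carboxylate hydrolysis of drug (1 μM total) in PBS (137 mM NaCl, 3 mM KCl, 8 mM Na2HPO4, 1 mM KH2PO4, pH 7.4) at 37 °C, with or without 20 mg/mL (290 μM) HSA. Monitored by HPLC over time. t1/2 and equilibrium % lactone fitted to decay profiles by nonlinear least squares. Average of at least three independent kinetic runs.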
# Homo sapiens [2] = organism: Homo sapiens; test: Association constant for the binding of carboxylate form to human serum albumin; format: functional
# In short: (§2)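 Fluorescence lifetime titration of lactone or carboxylate form (20 μM total drug) with varying HSA. Phase-shift lifetimes measured with 30 MHz modulated excitation, emission taken through a 500-nm long-pass filter. Free fraction computed as (τ − τB)/(τF − τB). K and n obtained by nonlinear least-squares fit to K = [Db]/[Df][aa]^n, where aa is amino acid residues.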
# Homo sapiens [3] = organism: Homo sapiens; test: Association constant for the binding of lactone form to human serum albumin; format: functional; in short: as §2
# Homo sapiens [4] = organism: Homo sapiens; test: % of lactone form at equilibrium in human plasma; format: functional
# In short: (§3)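 Drug (1 μM) incubated at 37 °C in human plasma, continuously aerated with blood gas to hold pH 7.6 ± 0.1. Lactone hydrolysis followed by HPLC. t1/2 and equilibrium % lactone fitted to decay profiles by nonlinear least squares. Average of at least three independent kinetic runs.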
# [5] = Half-life period in human plasma; format: ADME; in short: as §3
# [6] = Half-life period in HSA buffer at 37 degree C in the presence of human serum albumin; format: ADME; conditions: buffer with human serum albumin; in short: as §1
# [7] = Half-life period in PBS buffer at 37 degree C in the absence of human serum albumin; format: ADME; in short: as §1
# Homo sapiens [8] = organism: Homo sapiens; test: % of lactone form at equilibrium in HSA buffer at 37 degree C in the presence of human serum albumin; format: functional; in short: as §1
# Homo sapiens [9] = organism: Homo sapiens; test: % of lactone form at equilibrium in PBS buffer at 37 degree C in the absence of human serum albumin; format: functional; in short: as §1
# Homo sapiens [10] = organism: Homo sapiens; test: n value for the binding of carboxylate form to human serum albumin (n value = number of amino acid per binding site); format: functional; in short: as §2
# Homo sapiens [11] = organism: Homo sapiens; test: n value for the binding of lactone form to human serum albumin (n value = number of amino acid per binding site); format: functional; in short: as §2
# [12] = Half-life period in HSA buffer at 37 C in the presence of human serum albumin; format: ADME; conditions: buffer with human serum albumin
# Homo sapiens [13] = organism: Homo sapiens; test: % of lactone form at equilibrium in HSA buffer at 37 C in the presence of human serum albumin; format: functional
# Homo sapiens [14] = organism: Homo sapiens; test: % of lactone form at equilibrium in PBS buffer at 37 C in the absence of human serum albumin; format: functional
Compound,half-life [1] [min],K (Homo sapiens [2]),K (Homo sapiens [3]),Activity (Homo sapiens [4]) [%],half-life [5] [min],half-life [6] [min],half-life [7] [min],Activity (Homo sapiens [8]) [%],Activity (Homo sapiens [9]) [%],Activity (Homo sapiens [10]),Activity (Homo sapiens [11]),half-life [12] [min],Activity (Homo sapiens [13]) [%],Activity (Homo sapiens [14]) [%]
CCc1c2c(nc3ccc(O)cc13)-c1cc3c(c(=O)n1C2)COC(=O)[C@]3(O)CC [7-ETHYL-10-HYDROXYCAMPTOTHECIN],19.9,148 1/Maa,636 1/Maa,24,34.3,–,–,–,–,–,–,–,–,–
CC[C@@]1(O)C(=O)OCc2c1cc1n(c2=O)Cc2cc3ccccc3nc2-1 [CAMPTOTHECIN],–,4700 1/Maa,30 1/Maa,<0.2,10.6,12.6,16.9,<0.5,13,2.3,1.8,–,–,–
CC[C@@]1(O)C(=O)OCc2c1cc1n(c2=O)Cc2cc3cc(O)ccc3nc2-1 [HYDROXYCAMPTOTHECIN],22.1,264 1/Maa,135 1/Maa,6,18.6,–,–,–,–,1.7,1.7,21.1,4,16
